From ChEMBL document CHEMBL1955829, “Synthesis and biological evaluation of 4β-sulphonamido and 4β-[(4'-sulphonamido)benzamide]podophyllotoxins as DNA topoisomerase-IIα and apoptosis inducing agents” (2012) come the findings set out here.

SMILES strings stand for the structures. Activity calls are given as the source filed them. No cut-off for these calls is given here.

One test deals with ZR-75-1. The experiment in a line: Growth inhibition of human ZR-75-1 cells after 48 hrs by sulforhodamine B assay. The conditions noted are these: ZR-75-1, 48 h. Type of test: functional. Summed up:
(§1)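 Cells grown in DMEM with 10% FBS and 2 mM L-glutamine, plated at densities set by doubling time, and held 24 h before dosing. Exposure was 48 h to 0.1, 1, 10 and 100 µM in triplicate wells. Cells fixed with cold TCA (final 10%) 60 min at 4 °C and stained with 0.4% SRB 20 min. Bound dye eluted in 10 mM Tris base and read at 540 nm (690 nm reference). GI50 is the concentration giving 50% reduction in net protein gain versus control; values are the mean of three determinations.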
On the technique in general: The SRB assay estimates cell density from bound dye.
In the case of `COc1cc([C@@H]2c3cc4c(cc3[C@@H](NS(=O)(=O)c3cccc5ccccc35)[C@H]3COC(=O)[C@H]23)OCO4)cc(OC)c1OC`, the GI50 was determined as 2100 nM.

The molecule `COc1cc([C@@H]2c3cc4c(cc3[C@@H](NC(=O)c3ccc(NS(=O)(=O)c5ccc(Br)s5)cc3)[C@H]3COC(=O)[C@H]23)OCO4)cc(OC)c1OC` returned a GI50 of 2900 nM.

Turning to `COc1cc([C@@H]2c3cc4c(cc3[C@@H](NS(=O)(=O)c3cc(Cl)sc3Cl)[C@H]3COC(=O)[C@H]23)OCO4)cc(OC)c1OC`, the GI50 turned out to be 2500 nM.

Turning to `COc1cc([C@@H]2c3cc4c(cc3[C@@H](NS(=O)(=O)c3ccc(Br)s3)[C@H]3COC(=O)[C@H]23)OCO4)cc(OC)c1OC`, the GI50 is 180 nM.

The subject of a further test is MCF7. The experiment in a line: Growth inhibition of human MCF7 cells after 48 hrs by sulforhodamine B assay. Type of test: functional. As to conditions: MCF7, 48 h. Summed up: as §1
As for `COc1cc([C@@H]2c3cc4c(cc3[C@@H](NS(=O)(=O)c3cccc5ccccc35)[C@H]3COC(=O)[C@H]23)OCO4)cc(OC)c1OC`, the GI50 was determined as 90 nM. That is a double-digit nanomolar value.

In the case of `COc1cc([C@@H]2c3cc4c(cc3[C@@H](NC(=O)c3ccc(NS(=O)(=O)c5ccc(Br)s5)cc3)[C@H]3COC(=O)[C@H]23)OCO4)cc(OC)c1OC`, the GI50 stood at 2710 nM. This GI50 lies about 30-fold higher than the previous one.

Regarding `COc1cc([C@@H]2c3cc4c(cc3[C@@H](NS(=O)(=O)c3cc(Cl)sc3Cl)[C@H]3COC(=O)[C@H]23)OCO4)cc(OC)c1OC`, the GI50 came out at 110 nM. This GI50 is about 25-fold lower than that of the molecule before.

Molecule `COc1cc([C@@H]2c3cc4c(cc3[C@@H](NS(=O)(=O)c3ccc(Br)s3)[C@H]3COC(=O)[C@H]23)OCO4)cc(OC)c1OC` gave a GI50 of 130 nM.

For the next test, the system named is KB. The experiment in a line: Growth inhibition of human KB cells after 48 hrs by sulforhodamine B assay. In kind it is functional.
Details: not given
Summed up: as §1
Take `COc1cc([C@@H]2c3cc4c(cc3[C@@H](NS(=O)(=O)c3cccc5ccccc35)[C@H]3COC(=O)[C@H]23)OCO4)cc(OC)c1OC`: the GI50 was 2300 nM.

`COc1cc([C@@H]2c3cc4c(cc3[C@@H](NS(=O)(=O)c3cc(Cl)sc3Cl)[C@H]3COC(=O)[C@H]23)OCO4)cc(OC)c1OC`: the concentration for 50% growth inhibition (GI50) amounted to 2100 nM.

On to `COc1cc([C@@H]2c3cc4c(cc3[C@@H](NS(=O)(=O)c3ccc(Br)s3)[C@H]3COC(=O)[C@H]23)OCO4)cc(OC)c1OC`, for which the GI50 is 40 nM. Against the preceding molecule, the GI50 is about 52-fold lower.

Test system in the next test: not listed separately
Kind of test: Growth inhibition of human DWD cells after 48 hrs by sulforhodamine B assay. Type of test: functional.
Details: not given
Summed up:
as §1
As to `COc1cc([C@@H]2c3cc4c(cc3[C@@H](NS(=O)(=O)c3cccc5ccccc35)[C@H]3COC(=O)[C@H]23)OCO4)cc(OC)c1OC`, the GI50 was 2000 nM.

With `COc1cc([C@@H]2c3cc4c(cc3[C@@H](NC(=O)c3ccc(NS(=O)(=O)c5ccc(Br)s5)cc3)[C@H]3COC(=O)[C@H]23)OCO4)cc(OC)c1OC`, the GI50 worked out at 2500 nM. The GI50 values of the last two molecules are within 1.5-fold of each other.

In the case of `COc1cc([C@@H]2c3cc4c(cc3[C@@H](NS(=O)(=O)c3cc(Cl)sc3Cl)[C@H]3COC(=O)[C@H]23)OCO4)cc(OC)c1OC`, growth was halved (GI50) at 150 nM. This GI50 is about 17-fold lower than that of the molecule before.

As to `COc1cc([C@@H]2c3cc4c(cc3[C@@H](NS(=O)(=O)c3ccc(Br)s3)[C@H]3COC(=O)[C@H]23)OCO4)cc(OC)c1OC`, the GI50 came out at 50 nM.

The next test deals with COLO 205. Kind of test: Growth inhibition of human COLO205 cells after 48 hrs by sulforhodamine B assay. Type of test: functional. As to conditions: COLO 205, 48 h. An outline of the steps:
as §1
In the case of `COc1cc([C@@H]2c3cc4c(cc3[C@@H](NS(=O)(=O)c3cccc5ccccc35)[C@H]3COC(=O)[C@H]23)OCO4)cc(OC)c1OC`, it took 2100 nM to inhibit growth by half (GI50).

For `COc1cc([C@@H]2c3cc4c(cc3[C@@H](NS(=O)(=O)c3cc(Cl)sc3Cl)[C@H]3COC(=O)[C@H]23)OCO4)cc(OC)c1OC`, the GI50 is 150 nM.

`COc1cc([C@@H]2c3cc4c(cc3[C@@H](NS(=O)(=O)c3ccc(Br)s3)[C@H]3COC(=O)[C@H]23)OCO4)cc(OC)c1OC` showed a GI50 of 40 nM.

Another test deals with A549. Kind of test: Growth inhibition of human A549 cells after 48 hrs by sulforhodamine B assay. Type of test: functional. As to conditions: A549, 48 h. An outline of the steps: as §1
On to `COc1cc([C@@H]2c3cc4c(cc3[C@@H](NS(=O)(=O)c3cccc5ccccc35)[C@H]3COC(=O)[C@H]23)OCO4)cc(OC)c1OC`, for which halving of growth (GI50) required 160 nM.

As for `COc1cc([C@@H]2c3cc4c(cc3[C@@H](NS(=O)(=O)c3cc(Cl)sc3Cl)[C@H]3COC(=O)[C@H]23)OCO4)cc(OC)c1OC`, it took 140 nM to inhibit growth by half (GI50).

Molecule `COc1cc([C@@H]2c3cc4c(cc3[C@@H](NS(=O)(=O)c3ccc(Br)s3)[C@H]3COC(=O)[C@H]23)OCO4)cc(OC)c1OC` came in with a GI50 of 120 nM.

For another test, the system named is HOP-62. The experiment in a line: Growth inhibition of human HOP62 cells after 48 hrs by sulforhodamine B assay. As to conditions: HOP-62, 48 h. In kind it is functional. An outline of the steps:
as §1
Regarding `COc1cc([C@@H]2c3cc4c(cc3[C@@H](NS(=O)(=O)c3cccc5ccccc35)[C@H]3COC(=O)[C@H]23)OCO4)cc(OC)c1OC`, the GI50 was found to be 2400 nM.

As to `COc1cc([C@@H]2c3cc4c(cc3[C@@H](NC(=O)c3ccc(NS(=O)(=O)c5ccc(Br)s5)cc3)[C@H]3COC(=O)[C@H]23)OCO4)cc(OC)c1OC`, halving of growth (GI50) required 2010 nM. The GI50 values of the last two molecules are within 1.5-fold of each other.

For the molecule `COc1cc([C@@H]2c3cc4c(cc3[C@@H](NS(=O)(=O)c3cc(Cl)sc3Cl)[C@H]3COC(=O)[C@H]23)OCO4)cc(OC)c1OC`, the GI50 was 2000 nM. This GI50 and that of the molecule before are within 1.5-fold of each other.

`COc1cc([C@@H]2c3cc4c(cc3[C@@H](NS(=O)(=O)c3ccc(Br)s3)[C@H]3COC(=O)[C@H]23)OCO4)cc(OC)c1OC` returned a GI50 of 40 nM.

Another test has as its system A2780. Kind of test: Growth inhibition of human A2780 cells after 48 hrs by sulforhodamine B assay. The conditions noted are these: A2780, 48 h. Type of test: functional. An outline of the steps: as §1
The molecule `COc1cc([C@@H]2c3cc4c(cc3[C@@H](NS(=O)(=O)c3cccc5ccccc35)[C@H]3COC(=O)[C@H]23)OCO4)cc(OC)c1OC` showed a GI50 of 1910 nM.

In the case of `COc1cc([C@@H]2c3cc4c(cc3[C@@H](NC(=O)c3ccc(NS(=O)(=O)c5ccc(Br)s5)cc3)[C@H]3COC(=O)[C@H]23)OCO4)cc(OC)c1OC`, the GI50 worked out at 2110 nM.

In turn, `COc1cc([C@@H]2c3cc4c(cc3[C@@H](NS(=O)(=O)c3cc(Cl)sc3Cl)[C@H]3COC(=O)[C@H]23)OCO4)cc(OC)c1OC` returned a GI50 of 160 nM.

Take `COc1cc([C@@H]2c3cc4c(cc3[C@@H](NS(=O)(=O)c3ccc(Br)s3)[C@H]3COC(=O)[C@H]23)OCO4)cc(OC)c1OC`: halving of growth (GI50) required 60 nM.

Another test concerns COLO 205. Kind of test: Cytotoxicity against human COLO205 cells at 2 uM after 24 hrs by MTT assay. Type of test: functional, cell-based.
Details: not given
An outline of the steps: (§2)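 Colo-205 cells plated at 10,000 per well, left overnight, then exposed 24 h at 2, 4 or 8 µM. MTT added for 2 h at 37 °C, formazan dissolved in extraction buffer, and optical density read at 570 nm against untreated cells.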
In general terms: Tetrazolium assays rely on reduction of a dye to a coloured formazan, in cell work by metabolically active cells.
Consider `COc1cc([C@@H]2c3cc4c(cc3[C@@H](NS(=O)(=O)c3ccc(Br)s3)[C@H]3COC(=O)[C@H]23)OCO4)cc(OC)c1OC`, for which the result was Active.

The subject of the next test is COLO 205. The experiment in a line: Cytotoxicity against human COLO205 cells at 4 uM after 24 hrs by MTT assay. In kind it is functional, cell-based.
Details: not given
An outline of the steps: as §2
Regarding `COc1cc([C@@H]2c3cc4c(cc3[C@@H](NS(=O)(=O)c3ccc(Br)s3)[C@H]3COC(=O)[C@H]23)OCO4)cc(OC)c1OC`, the outcome was Active.

The next test concerns COLO 205. The experiment in a line: Cytotoxicity against human COLO205 cells at 8 uM after 24 hrs by MTT assay. Type of test: functional, cell-based.
Details: not given
An outline of the steps: as §2
With `COc1cc([C@@H]2c3cc4c(cc3[C@@H](NS(=O)(=O)c3ccc(Br)s3)[C@H]3COC(=O)[C@H]23)OCO4)cc(OC)c1OC`, the result was Active.

For another test, the system named is COLO 205. Kind of test: Cell cycle arrest in human COLO205 cells assessed as accumulation at G0 phase at 4 uM after 24 hrs by FACS analysis (reference value: 4.29%). In kind it is functional.
Details: not given
An outline of the steps:
(§3)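 Colo-205 cells seeded at […] per 60 mm dish and treated 24 h at 4 µM; TSA arm used TSA at 4 µM for 12 h. Cells trypsinised, fixed in ice-cold 70% ethanol 30 min at 4 °C, RNase 1 mg/mL 30 min at 37 °C, then propidium iodide/citrate/Triton stain. DNA content of 20,000 events read by flow cytometry; phase percentages from histograms.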
A general note: Flow cytometry measures light scatter and fluorescence of single cells or particles in a stream.
With `COc1cc([C@@H]2c3cc4c(cc3[C@@H](NS(=O)(=O)c3ccc(Br)s3)[C@H]3COC(=O)[C@H]23)OCO4)cc(OC)c1OC`, the Activity came to 11.04%.

A further test relates to COLO 205. The experiment in a line: Cell cycle arrest in human COLO205 cells assessed as accumulation at G1 phase at 4 uM after 24 hrs by FACS analysis (reference value: 60.89%).
Details: not given
Type of test: functional. Summed up:
as §3
For `COc1cc([C@@H]2c3cc4c(cc3[C@@H](NS(=O)(=O)c3ccc(Br)s3)[C@H]3COC(=O)[C@H]23)OCO4)cc(OC)c1OC`, the Activity is reported as 34.67%.

In the next test the test system is COLO 205. Kind of test: Cell cycle arrest in human COLO205 cells assessed as accumulation at S phase at 4 uM after 24 hrs by FACS analysis (reference value: 8.91%).
Details: not given
Type of test: functional. Summed up: as §3
On to `COc1cc([C@@H]2c3cc4c(cc3[C@@H](NS(=O)(=O)c3ccc(Br)s3)[C@H]3COC(=O)[C@H]23)OCO4)cc(OC)c1OC`, for which the “Percentage of cells in S phase” value is reported as 16.51%.

Another test has as its system COLO 205. The experiment in a line: Cell cycle arrest in human COLO205 cells assessed as accumulation at G2/M phase at 4 uM after 24 hrs by FACS analysis (reference value: 25.92%). In kind it is functional.
Details: not given
Summed up: as §3
Consider `COc1cc([C@@H]2c3cc4c(cc3[C@@H](NS(=O)(=O)c3ccc(Br)s3)[C@H]3COC(=O)[C@H]23)OCO4)cc(OC)c1OC`, for which the “Percentage of cells in G2/M phase” value is 37.78%.

Broadly, the GI50 is the concentration giving 50% growth inhibition.
